Assay results as given in ChEMBL document CHEMBL1143105, “Potent and selective small molecule NS3 serine protease inhibitors of Hepatitis C virus with dichlorocyclopropylproline as P2 residue” (Bioorg Med Chem, 2008).
*1 amine or outer side, *2 acyl side, *3 side chain or, on linkers, in order; H or OH if unused. Where a SMILES comes first, the peptide text is derived from it. [ ]: non-standard residue; d: D form. The star is where a group is joined. Pro(3R,4S-CMe2) = CC1(C)[C@@H]2[C@@H](C(=O)O)NC[C@@H]21; Pro(3S,4R-CCl2) = O=C(O)[C@H]1NC[C@H]2[C@@H]1C2(Cl)Cl; X2 = O=C(C(=O)[*:2])C(CC1CCC1)N[*:1]; X1 = O=C(C(=O)[*:2])C(CC1CC1)N[*:1]; X3 = CCCC(N[*:1])C(=O)C(=O)[*:2]; Chg = N[C@H](C(=O)O)C1CCCCC1; Phg = N[C@H](C(=O)O)c1ccccc1; Tle = CC(C)(C)[C@H](N)C(=O)O; Boc = CC(C)(C)OC(=O)*

Tests used:
[1] = Inhibition of hepatitis C virus NS3 serine protease; parameters: species or system Hepacivirus hominis
[2] = AUC in monkey at 2.2 mg/kg, iv; type: ADME, organism-based, Macaca mulatta; parameters: dose 2.2 mg/kg, route intravenous; details: rhesus monkey, plasma
[3] = Oral bioavailability in dog; type: ADME, organism-based, Canis lupus familiaris; details: in vivo
[4] = Half life in rat; type: ADME, organism-based; details: in vivo
[5] = AUC in rat at 10 mg/kg, po; type: ADME, organism-based; parameters: dose 10 mg/kg, route oral; details: plasma
[6] = AUC in dog at 2.2 mg/kg, iv; type: ADME, organism-based, Canis lupus familiaris; parameters: dose 2.2 mg/kg, route intravenous; details: plasma
Summary of the method: (§1)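 AUC is given in µM h. Compounds were tested as mixtures of two diastereomers at the P1 α-centre, with the isomer ratio varying slightly by compound.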

[7] = AUC in monkey at 3 mg/kg, po; type: ADME, organism-based, Macaca mulatta; parameters: dose 3 mg/kg, route oral; details: rhesus monkey, plasma
Hepatitis C virus = test: Antiviral activity in hepatitis C virus by cell based replicon assay; type: functional, organism-based, Hepacivirus hominis
[8] = Half life in dog; type: ADME, organism-based, Canis lupus familiaris; details: in vivo
[9] = Oral bioavailability in monkey; type: ADME, organism-based, Macaca mulatta; details: rhesus monkey, in vivo
[10] = Oral bioavailability in rat; type: ADME, organism-based; details: in vivo
[11] = AUC in rat at 10 mg/kg, iv; type: ADME, organism-based; parameters: dose 10 mg/kg, route intravenous; details: plasma
[12] = Half life in monkey; type: ADME, organism-based, Macaca mulatta; details: rhesus monkey, in vivo
[13] = AUC in dog at 3 mg/kg, po; type: ADME, organism-based, Canis lupus familiaris; parameters: dose 3 mg/kg, route oral; details: plasma; summary of the method: as §1
[14] = AUC in monkey at 1.5 mg/kg, po; type: ADME, organism-based, Macaca mulatta; parameters: dose 1.5 mg/kg, route oral; details: rhesus monkey, plasma; summary of the method: as §1
[15] = AUC in dog at 1.5 mg/kg, po; type: ADME, organism-based, Canis lupus familiaris; parameters: dose 1.5 mg/kg, route oral; details: plasma; summary of the method: as §1
[16] = AUC in monkey at 0.6 mg/kg, iv; type: ADME, organism-based, Macaca mulatta; parameters: dose 0.6 mg/kg, route intravenous; details: rhesus monkey, plasma; summary of the method: as §1
[17] = AUC in dog at 0.6 mg/kg, iv; type: ADME, organism-based, Canis lupus familiaris; parameters: dose 0.6 mg/kg, route intravenous; details: plasma; summary of the method: as §1
[18] = AUC in rat at 6 mg/kg, iv; type: ADME, organism-based; parameters: dose 6 mg/kg, route intravenous; details: plasma; summary of the method: as §1
[19] = AUC in rat at 7.5 mg/kg, po; type: ADME, organism-based; parameters: dose 7.5 mg/kg, route oral; details: plasma; summary of the method: as §1

C=CCNC(=O)C(=O)C(CCC)NC(=O)[C@@H]1[C@@H]2[C@H](CN1C(=O)[C@@H](NC(=O)NC(C)(C)C)C1CCCCC1)C2(Cl)Cl (stereo partly specified)
Ki [1]: 100 nM

CC(C)(C)OC(=O)N[C@H](C(=O)N1C[C@H]2[C@@H]([C@H]1C(=O)NC(CC1CC1)C(=O)C(N)=O)C2(Cl)Cl)C1CCCCC1 (stereo partly specified)
AUC [2]: 1.2 µM·h
bioavailability [3]: 2%
half-life [4]: 4.4 h
AUC [5]: 2.7 µM·h
AUC [6]: 2.6 µM·h
AUC [7]: 0.13 µM·h
EC50 (Hepatitis C virus): 500 nM
half-life [8]: 16 h
bioavailability [9]: 8%
bioavailability [10]: 26%
Ki [1]: 11 nM
AUC [11]: 10.7 µM·h
half-life [12]: 9.6 h
AUC [13]: 0.07 µM·h

C[C@@H](NC(=O)N[C@H](C(=O)N1C[C@H]2[C@@H]([C@H]1C(=O)NC(CC1CCC1)C(=O)C(N)=O)C2(Cl)Cl)C1CCCCC1)C(C)(C)C (stereo partly specified)
EC50 (Hepatitis C virus): 40 nM
Ki [1]: 10 nM

CC(C)(OC(=O)N[C@H](C(=O)N1C[C@H]2[C@@H]([C@H]1C(=O)NC(CC1CCC1)C(=O)C(N)=O)C2(Cl)Cl)C1CCCCC1)C(F)(F)F (stereo partly specified)
Ki [1]: 65 nM

CC(C)(C)NC(=O)N[C@H](C(=O)N1C[C@H]2[C@@H]([C@H]1C(=O)NC(CC1CCC1)C(=O)C(N)=O)C2(Cl)Cl)C1Cc2ccccc2C1 (stereo partly specified)
Ki [1]: 30 nM

C=CCNC(=O)C(=O)C(CCC)NC(=O)[C@@H]1[C@@H]2[C@H](CN1C(=O)[C@@H](NC(=O)OC(C)(C)C)C1CCCCC1)C2(Cl)Cl (stereo partly specified)
Ki [1]: 90 nM

CC(C)(C)OC(=O)N[C@H](C(=O)N1C[C@H]2[C@@H]([C@H]1C(=O)NC(CC1CCC1)C(=O)C(N)=O)C2(Cl)Cl)C(C)(C)C (stereo partly specified)
AUC [2]: 1.2 µM·h
bioavailability [3]: 10%
half-life [4]: 5.6 h
AUC [5]: 0.3 µM·h
AUC [6]: 4.5 µM·h
AUC [7]: 0.77 µM·h
EC50 (Hepatitis C virus): 100 nM
half-life [8]: 6.3 h
bioavailability [9]: 50%
bioavailability [10]: 12%
Ki [1]: 9 nM
AUC [11]: 2.6 µM·h
half-life [12]: 1.1 h
AUC [13]: 0.61 µM·h

NC(=O)C(=O)C(CC1CCC1)NC(=O)[C@@H]1[C@@H]2[C@H](CN1C(=O)[C@@H](NC(=O)NC1CCCCC1)C1CCCCC1)C2(Cl)Cl (stereo partly specified)
Ki [1]: 15 nM

CCCC(NC(=O)[C@@H]1[C@@H]2[C@H](CN1C(=O)[C@@H](NC(=O)NC(C)(C)C)C1CCCCC1)C2(Cl)Cl)C(=O)C(N)=O (stereo partly specified)
Ki [1]: 20 nM

CC(C)(C)OC(=O)N[C@H](C(=O)N1C[C@H]2[C@@H]([C@H]1C(=O)NC(CC1CCC1)C(=O)C(N)=O)C2(Cl)Cl)C1Cc2ccccc2C1 (stereo partly specified)
Ki [1]: 60 nM

NC(=O)C(=O)C(CC1CCC1)NC(=O)[C@@H]1[C@@H]2[C@H](CN1C(=O)[C@@H](NC(=O)OC1CC3CCC1C3)C1CCCCC1)C2(Cl)Cl (stereo partly specified)
AUC [5]: 0.75 µM·h
EC50 (Hepatitis C virus): 200 nM
Ki [1]: 60 nM

CC(C)(C)NC(=O)N[C@H](C(=O)N1C[C@H]2[C@@H]([C@H]1C(=O)NC(CC1CCC1)C(=O)C(N)=O)C2(Cl)Cl)C1CCCCC1 (stereo partly specified)
AUC [5]: 0.32 µM·h
EC50 (Hepatitis C virus): 300 nM
Ki [1]: 6 nM

CCCC(NC(=O)[C@@H]1[C@@H]2[C@H](CN1C(=O)[C@@H](NC(=O)OC(C)(C)C)C1CCCCC1)C2(Cl)Cl)C(=O)C(N)=O (stereo partly specified)
Ki [1]: 36 nM

CC(C)(C)OC(=O)N[C@H](C(=O)N1C[C@H]2[C@@H]([C@H]1C(=O)NC(CC1CCC1)C(=O)C(N)=O)C2(Cl)Cl)C1CCCCC1 (stereo partly specified)
bioavailability [3]: 2%
AUC [5]: 2.4 µM·h
EC50 (Hepatitis C virus): 300 nM
half-life [8]: 4.7 h
AUC [14]: 0.06 µM·h
bioavailability [9]: 4%
AUC [15]: 0.1 µM·h
Ki [1]: 17 nM
half-life [12]: 1.9 h
AUC [16]: 0.6 µM·h
AUC [17]: 2 µM·h

C=CCCC(NC(=O)[C@@H]1[C@@H]2[C@H](CN1C(=O)[C@@H](NC(=O)NC(C)(C)C)C1CCCCC1)C2(Cl)Cl)C(=O)C(=O)NCC=C (stereo partly specified)
Ki [1]: 44 nM

CC(C)(C)NC(=O)N[C@H](C(=O)N1C[C@H]2[C@@H]([C@H]1C(=O)NC(CC1CCC1)C(=O)C(N)=O)C2(Cl)Cl)C(C)(C)C (stereo partly specified)
half-life [4]: 2.7 h
EC50 (Hepatitis C virus): 200 nM
bioavailability [10]: 5%
AUC [18]: 1.9 µM·h
Ki [1]: 7 nM
AUC [19]: 0.12 µM·h

CN(C)C(=O)[C@@H](NC(=O)CNC(=O)C(=O)C(CC1CC1)NC(=O)[C@@H]1[C@@H]2[C@H](CN1C(=O)[C@@H](NC(=O)OC(C)(C)C)C1CCCCC1)C2(Cl)Cl)c1ccccc1 (stereo partly drawn) (Boc-[Chg][Pro(3S,4R-CCl2)][X1]G[Phg]-NMe2)
Ki [1]: 7 nM

CN(C)C(=O)[C@@H](NC(=O)CNC(=O)C(=O)C(CC1CCC1)NC(=O)[C@@H]1[C@@H]2[C@H](CN1C(=O)[C@@H](NC(=O)OC(C)(C)C)C1CCCCC1)C2(Cl)Cl)c1ccccc1 (stereo partly drawn) (Boc-[Chg][Pro(3S,4R-CCl2)][X2]G[Phg]-NMe2)
Ki [1]: 9 nM

CCCC(NC(=O)[C@@H]1[C@@H]2[C@H](CN1C(=O)[C@@H](NC(=O)OC(C)(C)C)C1CCCCC1)C2(Cl)Cl)C(=O)C(=O)NCC(=O)N[C@H](C(=O)N(C)C)c1ccccc1 (stereo partly drawn) (Boc-[Chg][Pro(3S,4R-CCl2)][X3]G[Phg]-NMe2)
Ki [1]: 15 nM

CN(C)C(=O)[C@@H](NC(=O)CNC(=O)C(=O)C(CC1CC1)NC(=O)[C@@H]1[C@@H]2[C@H](CN1C(=O)[C@@H](NC(=O)OC(C)(C)C)C(C)(C)C)C2(C)C)c1ccccc1 (stereo partly drawn) (Boc-[Tle][Pro(3R,4S-CMe2)][X1]G[Phg]-NMe2)
EC50 (Hepatitis C virus): 40 nM
bioavailability [9]: 1%
bioavailability [10]: 4%
Ki [1]: 3.8 nM

CC(C)(C)NC(=O)N[C@H](C(=O)N1C[C@H]2[C@@H]([C@H]1C(=O)NC(CC1CCC1)C(=O)C(N)=O)C2(C)C)C(C)(C)C (stereo partly specified) [BOCEPREVIR]
EC50 (Hepatitis C virus): 200 nM
Ki [1]: 14 nM
